Active and inactive are the calls of the source.
Key:
[1] = biological target: Muscarinic acetylcholine receptor M3 (Mus musculus) (UniProt Q9ERZ3); experiment: Increase in phosphoinositide (PI) metabolism in A9L-cholinergic receptor, muscarinic 3 expressing cells was measured at 100 uMolar; format: functional; conditions: 100 uM
How it was run: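 A9L fibroblasts transfected with m3 receptor, grown in DMEM with 10% newborn calf serum. Labeled overnight with [3H]myo-inositol, preincubated 5 min at 37 °C in 10 mM LiCl DMEM-Hepes. Compound at 100 μM final, 30 min at 37 °C. Labeled inositol phosphates extracted by ion exchange. Result expressed as percent of the oxotremorine-M response, duplicate determinations.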

[2] = tested on: A9; experiment: Increase in phosphoinositide (PI) metabolism in A9L-m1 cells at 100 uM.; format: functional, Mus musculus
[3] = biological target: T1, Muscarinic acetylcholine receptor (Rattus norvegicus) (UniProt P08482+P08483+P08485+P08911+P10980); experiment: Evaluated for displacement of [3H]oxotremorine-M binding ([3H]OXO-M) at muscarinic acetylcholine receptor in rat forebrain membranes; format: cell membranes; design: concentration or dose not given beside the values; conditions: Membrane
How it was run: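 Sprague-Dawley rat forebrain membranes. Incubated with 2.7 nM [3H]Oxo-M in 50 mM NaPO4, 2 mM MgCl2, pH 7.4, 20 min at 37 °C. Filtered on glass fiber presoaked in 0.05% polyethylenimine. Nonspecific binding defined with 1 μM atropine. Single concentration 1 μM, triplicate, averaged over two to five trials. Read-out is percent displacement of specific binding.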

[4] = The percent inhibition of cyclic AMP(cAMP) formation in NG108-15 cells at 100 uM.; conditions: Mus musculus
[5] = biological target: T1, Muscarinic acetylcholine receptor (Rattus norvegicus); experiment: Displacement of [3H]N-methylscopolamine ([3H]NMS) binding at muscarinic acetylcholine receptor in rat cerebral cortical membranes; format: cell membranes; design: concentration or dose not given beside the values; conditions: Membrane
How it was run: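 Rat (Sprague-Dawley, either sex, 200 g) forebrain membranes, homogenized and washed in 50 mM sodium phosphate pH 7.4. 200-300 μg membrane incubated with 0.5 nM [3H]NMS plus compound (single concentration, 100 μM) in phosphate-buffered saline, 60 min at 37 °C. Filtered on glass fiber, scintillation counted. Nonspecific binding defined with 1 μM atropine. Triplicate. Reported as percent displacement.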

[6] = tested on: A9; experiment: The increase in phosphoinositide (PI) metabolism in A9L-m1 cells was measured at 100 uM; i = inactive; format: functional, cell-based; conditions: Mus musculus
How it was run: (§1)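 A9L fibroblasts transfected with m1 or m3 receptor, grown in DMEM with 10% newborn calf serum. Labeled overnight with [³H]myo-inositol, preincubated 5 min at 37 °C in 10 mM LiCl in DMEM-Hepes, then exposed to compound at 100 μM final for 30 min. Inositol phosphates extracted by ion exchange. Result expressed as percent of Oxo-M response; duplicate determinations.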

[7] = The percent inhibition of cyclic AMP(cAMP) formation in NG108-15 cells expressed in m40AChR was measured; i=inactive (< 2%); conditions: Mus musculus
[8] = biological target: T1, Muscarinic acetylcholine receptor (Rattus norvegicus); experiment: compound was evaluated for displacement of [3H]oxotremorine-M binding ([3H]OXO-M) at muscarinic acetylcholine receptor in rat forebrain membranes; i = inactive (< 1%); format: cell membranes; conditions: Membrane
How it was run: (§2)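 Forebrain membranes from Sprague-Dawley rats, prepared in 50 mM sodium phosphate pH 7.4. Incubated with 2.7 nM [³H]Oxo-M and test compound at a single concentration of 1 μM in 50 mM NaPO₄, 2 mM MgCl₂, pH 7.4, 20 min at 37 °C. Filters presoaked in polyethylenimine; nonspecific binding with 1 μM atropine. Percent displacement, mean of two to five trials.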

[9] = biological target: T1, Muscarinic acetylcholine receptor (Rattus norvegicus); experiment: Compound was evaluated for displacement of [3H]N-methylscopolamine ([3H]NMS) binding at muscarinic acetylcholine receptor in rat cerebral cortical membranes; format: cell membranes; conditions: Membrane
How it was run: (§3)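 Rat cerebral cortical membranes, 200-300 μg per tube, incubated with 0.5 nM [³H]NMS and test compound at a single concentration of 100 μM in phosphate-buffered saline, 60 min at 37 °C. Glass fiber filtration and scintillation counting. Nonspecific binding taken with 1 μM atropine and subtracted. Triplicates; result given as percent displacement of specific binding.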

[10] = biological target: T1, Muscarinic acetylcholine receptor (Rattus norvegicus); experiment: Compound was evaluated for displacement of [3H]oxotremorine-M binding ([3H]OXO-M) at muscarinic acetylcholine receptor in rat forebrain membranes; format: cell membranes; conditions: Membrane; how it was run: as §2
[11] = tested on: A9; experiment: The increase in phosphoinositide (PI) metabolism in A9L-m3 cells was measured at 100 uM; i = inactive; format: functional, cell-based; conditions: Mus musculus; how it was run: as §1
[12] = biological target: T1, Muscarinic acetylcholine receptor (Rattus norvegicus); experiment: compound was evaluated for displacement of [3H]N-methylscopolamine ([3H]NMS) binding at muscarinic acetylcholine receptor in rat cerebral cortical membranes; i = inactive (< 1%); format: cell membranes; conditions: Membrane; how it was run: as §3

Chain of Muscarinic acetylcholine receptor M3 (Mus musculus) (Q9ERZ3 whole entry): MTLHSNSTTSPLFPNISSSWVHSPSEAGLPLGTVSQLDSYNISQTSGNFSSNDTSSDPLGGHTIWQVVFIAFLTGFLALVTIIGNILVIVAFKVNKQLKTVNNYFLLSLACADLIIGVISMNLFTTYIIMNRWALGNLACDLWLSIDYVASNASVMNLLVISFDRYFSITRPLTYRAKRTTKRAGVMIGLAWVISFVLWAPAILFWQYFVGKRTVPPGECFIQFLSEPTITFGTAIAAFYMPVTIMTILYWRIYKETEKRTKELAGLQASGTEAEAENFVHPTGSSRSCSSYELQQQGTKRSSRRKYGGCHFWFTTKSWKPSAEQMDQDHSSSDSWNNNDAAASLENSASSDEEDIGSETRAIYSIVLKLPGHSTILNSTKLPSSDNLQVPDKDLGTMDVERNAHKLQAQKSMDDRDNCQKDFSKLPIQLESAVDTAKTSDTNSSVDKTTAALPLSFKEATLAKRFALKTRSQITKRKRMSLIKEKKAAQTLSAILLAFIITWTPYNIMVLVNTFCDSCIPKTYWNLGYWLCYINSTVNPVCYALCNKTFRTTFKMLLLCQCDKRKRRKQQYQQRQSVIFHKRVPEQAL

Compound | PI turnover [1] | PI turnover [2] | Displacement [3] | inhibition [4] | Displacement [5] | PI turnover [6] | inhibition [7] | Displacement [8] | Displacement [9] | Displacement [10] | PI turnover [11] | Displacement [12]
CC(=O)N(C)CC#CCN1CCC(OS(C)(=O)=O)C1.O=C(O)C(=O)O (centres undefined) | 17.2 | 10.4 | 25.2% | 38.5% | 20.2% |  |  |  |  |  |  | 
CC(=O)N(C)CC#CCN1CCCCC1 | 5.6 |  | 68.9% |  | 83.4% | inactive | inactive |  |  |  |  | 
CC(=O)N(C)CC#CCN1CCC(CO)CC1.O=C(O)C(=O)O | 16 | 8.8 | 14.7% | 4.8% | 10.2% |  |  |  |  |  |  | 
O=C1CCCN1CC#CCN1CCCC1 | 35.6 |  |  |  |  |  |  |  |  |  |  | 
CC(=O)N(C)CC#CCN1CCNCC1.O=C(O)C(=O)O | 12 | 18.2 | 33.8% | 16.8% | 51.2% |  |  |  |  |  |  | 
CC(=O)N(C)CC#CCN1CCC(F)CC1 |  |  |  |  | 18.8% |  |  |  |  |  |  | 
CC(=O)N(C)CC#CCN1CCCC1 | 41.6 | 52.5 | 94.7% | 100% | 89.4% |  |  |  |  |  |  | 
CC(=O)N(C)CC#CCN1CCCC(O)C1 (centres undefined) | 4.9 |  | 9.1% | 3.4% | 21.7% | inactive |  |  |  |  |  | 
CC(=O)N(C)CC#CCN1CCC(F)C1.O=C(O)C(=O)O (centres undefined) | 7.9 | 11.3 | 38.1% | 8.9% | 29% |  |  |  |  |  |  | 
CC(=O)N(C)CC#CCN1CCC[C@@H]1CF.O=C(O)C(=O)O | 10.4 | 7.2 | 61.5% | 38.6% | 67.2% |  |  |  |  |  |  | 
CC(=O)N(C)CC#CCN1CCN(C(C)=O)CC1.O=C(O)C(=O)O | 3.1 | 1 |  |  | 59.2% |  | inactive | inactive |  |  |  | 
CC(=O)N(C)CC#CCN1CCC[C@H]1CO.O=C(O)C(=O)O | 4.7 | 5.1 | 25% |  | 33.1% |  | inactive |  |  |  |  | 
CC(=O)N(C)CC#CCN1CCC(O)C1.O=C(O)C(=O)O (centres undefined) | 7.4 | 17.1 | 39.9% | 22.5% | 21.5% |  |  |  |  |  |  | 
CCOC(=O)C1CCN(CC#CCN(C)C(C)=O)CC1.O=C(O)C(=O)O | 8.8 | 3.3 | 32.1% |  | 47.5% |  | inactive |  |  |  |  | 
CC(=O)N(C)CC#CCN1CCC(CCO)CC1.O=C(O)C(=O)O |  | 3.3 | 11% |  | 16.3% |  | inactive |  |  |  |  | 
CC(=O)N(C)CC#CCN1CCC(OC(=O)c2ccccc2)C1.O=C(O)C(=O)O (centres undefined) | 4 | 1.4 | 39.1% |  | 57.4% |  | inactive |  |  |  |  | 
CC(=O)N(C)CC#CCN1CCCCC1CO.O=C(O)C(=O)O (centres undefined) | 12.5 | 7.3 | 20.4% |  | 31.2% |  | inactive |  |  |  |  | 
CC(=O)OC[C@H]1CCCN1CC#CCN(C)C(C)=O | 2.6 |  |  |  |  | inactive | inactive |  | 61.6% | 42.1% |  | 
CCOC(=O)C1CCCN(CC#CCN(C)C(C)=O)C1.O=C(O)C(=O)O (centres undefined) | 12.9 | 6.6 | 31.2% | 23.6% | 39.8% |  |  |  |  |  |  | 
CC(=O)N(C)CC#CCN1CCCC(CO)C1 (centres undefined) | 2.8 |  | 22.4% |  | 45% | inactive |  |  |  |  |  | 
CC(=O)N(C)CC#CCN1CCC(O)CC1 | 2.6 |  | 9.2% |  | 3.8% | inactive |  |  |  |  |  | 
CC(=O)N(C)CC#CCN1CCC(OS(=O)(=O)c2ccc(C)cc2)C1.O=C(O)C(=O)O (centres undefined) | 23.1 | 23.1 | 64.8% | 83.6% | 51.6% |  |  |  |  |  |  | 
COC[C@@H]1CCCN1CC#CCN(C)C(C)=O.O=C(O)C(=O)O | 5.5 | 6.2 |  | 15.4% | 52% |  |  |  |  |  |  | 
CC(=O)N(C)CC#CCN1CCC1.O=C(O)C(=O)O | 59.8 | 61.3 | 94% | 95.7% | 38% |  |  |  |  |  |  | 
CC(=O)N(C)CC#CCN1CCN(CCO)CC1 |  |  | 22.3% |  | 9.3% | inactive | inactive |  |  |  | inactive | 
CCOC(=O)C1CCCCN1CC#CCN(C)C(C)=O.O=C(O)C(=O)O (centres undefined) | 15.2 | 12.8 | 24.9% | 44.1% | 5.8% |  |  |  |  |  |  | 
CC(=O)N(C)CC#CCN1CCC(C(=O)O)CC1 | 5.2 |  | 26.8% | 17.5% |  | inactive |  |  |  |  |  | inactive
C[N+](C)(C)CCOC(N)=O | 86.1 |  |  |  |  |  |  |  |  |  |  | 
CC(=O)N(C)CC#CCN1CCC[C@@H]1CO.O=C(O)C(=O)O | 4.8 | 2.6 | 39.7% |  | 56.2% |  | inactive |  |  |  |  | 

— ChEMBL document CHEMBL1125621, “Muscarinic receptor binding and activation of second messengers by substituted N-methyl-N-[4-(1-azacycloalkyl)-2-butynyl]acetamides” (1991)
